The target of test [1] is T1, Platelet-activating factor acetylhydrolase IB subunit alpha1 (Mus musculus) (UniProt Q61205).
T1 sequence (whole entry): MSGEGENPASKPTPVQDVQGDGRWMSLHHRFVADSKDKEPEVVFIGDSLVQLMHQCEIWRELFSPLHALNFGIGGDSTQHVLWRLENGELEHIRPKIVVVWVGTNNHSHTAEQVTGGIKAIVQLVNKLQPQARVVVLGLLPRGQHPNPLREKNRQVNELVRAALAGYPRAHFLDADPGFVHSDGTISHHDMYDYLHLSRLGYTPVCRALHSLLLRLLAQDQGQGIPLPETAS
To be noted: Neuro2a, 3 nM.

In another test the test system is Mus musculus. Put plainly: In vivo inhibition of ABHD6 in C57Bl/6 mouse liver at 20 mg/kg, ip after 4 hrs by FP-rhodamine/HT-10-labelled gel-based competitive assay. It counts as functional, organism-based. The arrangement: dose 20 mg/kg. In short, it runs like this:
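C57Bl/6 mice dosed i.p. at 1–40 mg kg⁻¹ in 18:1:1 saline/ethanol/PEG40, 10 μL g⁻¹, for 4 hr, then killed. Brain and liver membrane proteomes labelled with FP-rhodamine or HT-01 (1 μM, 30 min, 37 °C) and resolved by SDS-PAGE with in-gel fluorescence scanning.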

Test [2] deals with T2, Monoacylglycerol lipase ABHD6 (Mus musculus) (UniProt Q8R2Y0).
T2 sequence (whole entry): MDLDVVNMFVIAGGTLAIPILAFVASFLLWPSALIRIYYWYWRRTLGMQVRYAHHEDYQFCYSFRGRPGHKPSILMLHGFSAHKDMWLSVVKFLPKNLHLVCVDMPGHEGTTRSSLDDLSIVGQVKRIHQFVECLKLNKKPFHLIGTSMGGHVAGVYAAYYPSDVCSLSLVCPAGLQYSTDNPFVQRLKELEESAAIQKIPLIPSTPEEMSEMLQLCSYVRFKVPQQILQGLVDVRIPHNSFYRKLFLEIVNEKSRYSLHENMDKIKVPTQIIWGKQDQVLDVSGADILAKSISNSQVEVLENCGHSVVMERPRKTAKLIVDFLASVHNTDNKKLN
The experiment in a line: Inhibition of ABHD6 in FP-rhodamine-labelled mouse brain membrane at 1 nM preincubated for 30 mins followed by FP-rhodamine labelling measured after 30 mins by gel-based competitive ABPP assay. It counts as tissue-based. In short, it runs like this:
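Mouse brain membrane proteome (1 mg/mL) preincubated with compound for 30 min at 37 °C, then labelled with FP-rhodamine or HT-01 (1 μM final) for 30 min at 37 °C. Quenched in SDS loading buffer, run on 10% SDS-PAGE and scanned for in-gel fluorescence. Bands assigned by gel migration.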

Test [3] concerns the target T3, Patatin-like phospholipase domain-containing protein 6 (Mus musculus) (UniProt Q3TRM4).
T3 sequence (whole entry): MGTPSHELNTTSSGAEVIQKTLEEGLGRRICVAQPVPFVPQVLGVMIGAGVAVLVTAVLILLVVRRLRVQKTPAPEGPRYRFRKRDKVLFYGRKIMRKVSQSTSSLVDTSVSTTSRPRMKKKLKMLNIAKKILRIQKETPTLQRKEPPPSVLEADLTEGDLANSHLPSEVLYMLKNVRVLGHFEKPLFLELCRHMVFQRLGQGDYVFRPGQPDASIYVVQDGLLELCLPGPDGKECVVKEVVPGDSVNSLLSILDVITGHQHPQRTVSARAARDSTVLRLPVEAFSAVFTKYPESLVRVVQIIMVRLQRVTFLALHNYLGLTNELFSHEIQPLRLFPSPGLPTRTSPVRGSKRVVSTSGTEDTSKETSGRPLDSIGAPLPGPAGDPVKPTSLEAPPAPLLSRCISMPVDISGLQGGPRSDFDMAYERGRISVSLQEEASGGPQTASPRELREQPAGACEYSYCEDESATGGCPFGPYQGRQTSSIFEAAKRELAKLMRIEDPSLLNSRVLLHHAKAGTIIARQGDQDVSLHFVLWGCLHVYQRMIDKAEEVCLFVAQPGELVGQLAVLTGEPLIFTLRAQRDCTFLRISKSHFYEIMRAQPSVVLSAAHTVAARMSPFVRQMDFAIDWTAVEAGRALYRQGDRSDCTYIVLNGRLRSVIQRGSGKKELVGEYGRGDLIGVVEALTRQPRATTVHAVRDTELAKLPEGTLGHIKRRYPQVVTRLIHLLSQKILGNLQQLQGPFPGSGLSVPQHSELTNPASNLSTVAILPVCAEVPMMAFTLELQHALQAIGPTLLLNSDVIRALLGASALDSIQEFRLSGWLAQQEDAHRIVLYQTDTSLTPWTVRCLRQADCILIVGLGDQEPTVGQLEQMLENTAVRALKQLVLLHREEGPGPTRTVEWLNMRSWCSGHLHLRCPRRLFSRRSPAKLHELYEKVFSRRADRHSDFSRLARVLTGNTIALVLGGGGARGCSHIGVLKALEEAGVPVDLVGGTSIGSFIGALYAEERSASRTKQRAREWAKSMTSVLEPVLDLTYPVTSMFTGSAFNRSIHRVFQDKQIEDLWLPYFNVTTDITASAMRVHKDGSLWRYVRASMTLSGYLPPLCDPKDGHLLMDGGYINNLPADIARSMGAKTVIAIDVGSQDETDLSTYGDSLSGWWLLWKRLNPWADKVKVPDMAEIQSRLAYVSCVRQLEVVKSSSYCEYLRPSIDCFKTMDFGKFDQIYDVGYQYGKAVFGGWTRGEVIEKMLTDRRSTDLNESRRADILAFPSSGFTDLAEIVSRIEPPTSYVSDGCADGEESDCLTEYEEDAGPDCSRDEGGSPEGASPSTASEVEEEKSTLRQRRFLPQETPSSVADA
Conditions: Neuro2a, 3 nM.

For test [4], the target named is Dipeptidyl peptidase 2 (Mus musculus) (UniProt Q9ET22). To be noted: Neuro2a, 3 nM.
In test [5] the target is T4, Acyl-coenzyme A thioesterase 2, mitochondrial (Mus musculus) (UniProt Q9QYR9).
T4 sequence (whole entry): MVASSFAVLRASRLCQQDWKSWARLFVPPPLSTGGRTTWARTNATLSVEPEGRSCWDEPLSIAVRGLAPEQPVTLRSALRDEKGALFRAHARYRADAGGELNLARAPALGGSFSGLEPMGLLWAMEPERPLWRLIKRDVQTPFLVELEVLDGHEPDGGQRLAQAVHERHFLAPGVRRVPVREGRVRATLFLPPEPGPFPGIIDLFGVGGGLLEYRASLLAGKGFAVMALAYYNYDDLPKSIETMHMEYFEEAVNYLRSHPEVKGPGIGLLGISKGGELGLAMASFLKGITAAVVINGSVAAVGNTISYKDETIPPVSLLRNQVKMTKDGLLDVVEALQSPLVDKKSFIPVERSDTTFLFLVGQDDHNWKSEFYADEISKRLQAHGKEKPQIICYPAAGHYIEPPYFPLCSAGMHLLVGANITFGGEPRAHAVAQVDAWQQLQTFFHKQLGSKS
To be noted: Neuro2a, 3 nM.

This passage reports inhibition results from ChEMBL document CHEMBL3259629, “Discovery and optimization of piperidyl-1,2,3-triazole ureas as potent, selective, and in vivo-active inhibitors of α/β-hydrolase domain containing 6 (ABHD6)” (J Med Chem, 2013).

In general, inhibition refers to the drop in the measured response relative to a control, in per cent.

Molecules are shown by their SMILES. Active and inactive are the calls of the source. The rule behind the calls is not given here.

Sequence of Dipeptidyl peptidase 2 (Mus musculus) (Q9ET22 whole entry): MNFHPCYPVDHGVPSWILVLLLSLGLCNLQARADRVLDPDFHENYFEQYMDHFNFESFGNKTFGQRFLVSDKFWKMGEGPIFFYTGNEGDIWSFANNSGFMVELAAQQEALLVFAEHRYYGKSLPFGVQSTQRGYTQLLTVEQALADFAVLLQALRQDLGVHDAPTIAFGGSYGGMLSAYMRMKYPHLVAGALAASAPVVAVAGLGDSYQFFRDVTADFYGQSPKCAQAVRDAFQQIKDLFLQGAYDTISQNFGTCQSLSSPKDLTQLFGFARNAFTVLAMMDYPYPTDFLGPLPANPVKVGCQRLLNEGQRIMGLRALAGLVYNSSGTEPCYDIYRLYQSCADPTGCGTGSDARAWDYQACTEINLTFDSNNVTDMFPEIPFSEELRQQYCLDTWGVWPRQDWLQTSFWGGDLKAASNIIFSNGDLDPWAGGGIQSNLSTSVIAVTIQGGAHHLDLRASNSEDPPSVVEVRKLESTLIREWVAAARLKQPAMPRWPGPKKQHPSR

For `O=C(N1CCCCC1c1ccccc1)n1cc(-c2ccc(-c3cccc(CO)c3)cc2)nn1` (racemic), the inhibition in test [1] was less than 50%; in test [2] it was 29%; in test [3], less than 50%; in test [4], less than 50%; in test [5] it was less than 50%. The inhibition entry in the test on Mus musculus was “Active”.
Regarding `O=C(c1cccc(-c2ccc(-c3cn(C(=O)N4CCCCC4c4ccccc4)nn3)cc2)c1)N1CCCCC1` (racemic), the inhibition was less than 50% in test [1]; 51% in test [2]; less than 50% in test [3]; less than 50% in test [4]; less than 50% in test [5]. Also, in the test on Mus musculus, the inhibition entry was “Active”.
`O=C(O)c1cccc(-c2ccc(-c3cn(C(=O)N4CCCCC4Cc4ccccc4)nn3)cc2)c1` (racemic): the inhibition in test [1] is less than 50%; in test [2], 62%; in test [3] it was less than 50%; in test [4] it was less than 50%; in test [5] it was less than 50%. The inhibition entry with Mus musculus is “Active”.
